Laboratory results: the EternaBench riboswitch data

System: MS2 coat protein
Assay: apparent Kd, MS2 coat protein; higher = weaker binding; RNA-MaP array; FMN 200 µM where present
Outline: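 The apparent Kd is reported as the median of filtered per-cluster binding-curve fits. To get these curves, designs transcribed by stalled E. coli RNA polymerase on Illumina sequencing-chip clusters were titrated with SNAP-549-labelled MS2 coat protein from 0.7 or 1.5 nM, doubling to 3 µM. Titrations were run without and then with constant ligand in 100 mM Tris-HCl pH 7.5, 80 mM KCl, 4 mM MgCl2, BSA, DTT, yeast tRNA and Tween-20, and green signal was normalised to red-channel RNA signal and control-cluster median Fmax.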

[1] = designed as: OFF switch for flavin mononucleotide, no ligand
[2] = ligand present: flavin mononucleotide, designed as: OFF switch for flavin mononucleotide
[3] = designed as: ON switch for flavin mononucleotide, no ligand
[4] = ligand present: flavin mononucleotide, designed as: ON switch for flavin mononucleotide

Row | Sequence | apparent Kd [1] | apparent Kd [2] | apparent Kd [3] | apparent Kd [4]
1 | AACGCGUCAGGAUAUGCCAUAAAUUACCUAAUACGACCAUAGCAGAAGGGACAUGAGGAUCACCCAUGUAAAUA | 36.2 nM | 28.8 nM |  | 
2 | GUGUACUGAGGAUAUACAUGAGGAUCACCCAUGUGAAUAAGAUAGAAUAAGAUAAAGUGUAGAAGGCAGAGUGU | 40.8 nM | 35.4 nM |  | 
3 | AUUUAUGUCAUAGGAUAUAUAAAUAAAUUUAUAACAUGAGGAUCACCCAUGUACUUUAGUAUGAGGUAGAAGGAUGAUAAGAGU |  |  | 35.1 nM | 26.7 nM
4 | GAGUAGAUCCGAGGAUAUACAAUCCGGAAACGGUACAUGAGGAUCACCCAUGUAGAAGGCGGAUCUACAGGUACUAAAGUACCU |  | 7.89 nM |  | 
5 | UCCUUGUCCUGAGGAUAUCCGAGGUUCCCAAAAGGAGAAGGCAGGACAUGAGGAUCACCCAUGUACCCAGAAAACGUGCAGAGU | 122 nM | 25 nM |  | 
6 | UUAUAAAGUGUGAGGAUAUGCUGGUCCAUAGAUCAGCAGAAGGCACAUGAGGAUCACCCAUGUAAUAUAUUUUU | 28.8 nM | 133 nM |  | 
7 | GCGCUGCGAGGAUAUACAUGAGGAUCACCCAUGUGUCGGCAGCCAUGCUAGUACAAAUGUAGAAGGCGCGUAAA | 16.8 nM | 17.8 nM |  | 
8 | UGGUACAUGGGAGGAUAUGGGUUGAUAACAUGAGGAUCACCCAUGUUAAAUAUCGCGAGAGCGAACUAGAAGGCCCAUGUACCU |  |  | 715 nM | 45.1 nM
9 | GUCGAAGCCGUACUGGUCGACGGUCAGGAUAUACAUGAGGAUCACCCAUGUGCUAUUGAUACUAUGUAGAAGGGACCCACCGCA | 13.3 nM | 19 nM |  | 
10 | CCGCUGUCAGGAUAUCGUGCAUACAACGAAAGUUCUAUGUGCGAGAAGGGACAUGAGGAUCACCCAUGUUUCCG | 16.6 nM | 25.8 nM |  | 
11 | UAGAAAGAUUAAUAUGAUUACAUGAGGAUCACCCAUGUAUAAUAGGAUAUCGACGUCAAUGACGUCGAGAAGGAUUAUACAUAA | 53.6 nM | 71.2 nM |  | 
12 | AAAAUCGAAGGAUAUACAUAUCCUUUAGCGGCAAUGCCGCGACAUGAGGAUCACCCAUGUAGAAGGUCGUAAAA | 27.6 nM | 31.5 nM |  | 
13 | GGGCCCGGUGUGAGGAUAUCGGGUUUGAAAGGGCCCGAGAAGGCACAUGAGGAUCACCCAUGUAAGCCGGGCCC | 15.4 nM | 14.4 nM |  | 
14 | GGUGUCGCAUGAGGAUAUGGUCAGCUUUGCUGACCAGAAGGCAUGUCGAUAGACAUGAGGAUCACCCAUGUAGUAAAGACACCA |  |  | 990 nM | 72.7 nM
15 | UGCUGACGAGGAUAUACAUGAGGAUCACCCAUGUUGGUUCAGCGACUUCGGUCGCAAUGUAGAAGGCGUCAGCU | 410 nM | 277 nM |  | 
16 | AGCUAGUCAGGAUAUACAAACAUGUCAAAAGACGUGAAGGGACAUGAGGAUCACCCAUGUAGAAGGGACUAGCA | 66.2 nM | 379 nM |  | 
17 | UGGAUGUAGGAGAAGGAGGACUUCAUGAGGAUCACCCAUGUGUUAGGACUUAGGAUAUUUGACAACAUGAGGAUCACCCAUGUG |  |  | 60 nM | 52.7 nM
18 | GGCUAGUCAGGAUAUACGAACAUGUCGCCAGAUGUCAAGGUACAUGAGGAUCACCCAUGUAGAAGGGACUAGCC | 42.7 nM | 168 nM |  | 
19 | UGGACUGGGCAGAAGGGACAUGAGGAUCACCCAUGUCUUGGGCUACUUCAGUCAGGAUAUGCCCGUUGAAUAUCCGUGCAUCAA | 10.2 nM | 52.6 nM |  | 

Row | Sequence | apparent Kd [1] | apparent Kd [2] | apparent Kd [3] | apparent Kd [4]
20 | AGUGGUGAGCAAGGAUAUCGCCACUGCGUGACCUCACAACGGAUACAUGAGGAUCACCCAUGUGGCGAGAAGGUGCGGGAACGG | 28.1 nM | 36.9 nM |  | 
21 | UUUUAACAUGAGGAUCACCCAUGUGAGGAUAUCGAAAUUUAUAUUUAUAUUAAUAAAUCGAGAAGGCACAUUUU | 117 nM | 117 nM |  | 
22 | AUUUAGAGAGGAUAUAUAUUGUGAAACAUGAGGAUCACCCAUGUAAUAAUAUGGAUGUAAAUAGAAGGCUCAUUUA | 38.1 nM | 34.9 nM |  | 
23 | GGUUUAGGCGAAGGAUAUCCGUCGCGAGAUACUGGAGAAGGUCGCCUUAAUACAUGAGGAUCACCCAUGUGGCGGGUGAACCAC | 326 nM | 47.6 nM |  | 
24 | UUCAGCUCGACAGGAUAUACAUCACUGCUUCGGCAGUGUAUCUUAAUAACAUGAGGAUCACCCAUGUAGAAGGGUCGAGCUGAA | 17.9 nM | 31.4 nM |  | 
25 | GGAUAGGACAGAGGAUAUACGGCUAGGAGAUACUAGCCACUAUUCCUCACAUGAGGAUCACCCAUGUAGAAGGCUGUCCUAUCG | 16.9 nM | 109 nM |  | 
26 | GGGUACAUCGGAGGAUAUCAUGUAUAGACAUGAGGAUCACCCAUGUCGUACGAGAGUACGGAGAUUGAGAAGGCCGAUGUACCG |  |  | 20.7 nM | 17.3 nM
27 | GCUACUACAUGAGGAUCACCCAUGUAUCCGUAGCGGGCCGCACAGGAUAUCAACCUCGGAAGAGGUGAGAAGGGUGAUACUCAU |  |  | 23.2 nM | 38.1 nM
28 | AGGUUGUGAGGAUAUUAGUUUUAUGAUUGGAGGAGUUUGGCUGAGAAGGCACAUGAGGAUCACCCAUGUAGAUC | 61.9 nM | 124 nM |  | 
29 | UCACGGGACUAAGGAUAUAUGUGUACCAUUUUCAUAGAAGGUAGAAUGUUUGAUCAUAAACUAAACAUGAGGAUCACCCAUGUU | 27 nM | 25.1 nM |  | 
30 | CCUCCCUGAGGAUAUCCACCCUCAUACAUGAGGAUCACCCAUGUUCAACCCUGGGUACCCGGAGAAGGCAGAUUUC | 116 nM | 175 nM |  | 
31 | CCUCAGUAAGGAUAUCAGCUUAGGAGGUUGGUAAUGAGAGCUGAGAAGGUACAUGAGGAUCACCCAUGUUAGUU | 30.6 nM | 76.4 nM |  | 
32 | CCGCCCUGAGGAUAUCCACCCUCAUACAUGAGGAUCACCCAUGUUCACCCUUGGGUUCCCGGAGAAGGCAGCUUUC | 347 nM | 393 nM |  | 
33 | UUACUCAUGUAAGGAUAUGCAGCCGUUUCGGCUGCAGAAGGUACUAUAAUACAUGAGGAUCACCCAUGUCUUUUUAAUUUUUAU |  |  | 88.7 nM | 40.4 nM
34 | GGUGCCAUGUAGAAGGCAGAUCUGAUUCAGAUCUGAGGAUAUACAUGAGGAUCACCCAUGUAAGGGCACCGCACGAGAGUGCAA | 6.56 nM | 10.2 nM |  | 
35 | UGGCCAAGAGGAUAUACAUGAGGAUCACCCAUGUCCAUCCUGAUGGAUAGGGCCGAGUGUAGAAGGCUUGGUCC | 32.6 nM | 18 nM |  | 
36 | AGCUACGUUUCGUAGCAGCUAGGUGAGGAUAUUCAAUUUUUCACAUGAGGAUCACCCAUGUAUGUGAAGAAGGCGCCUAGAAAU |  |  | 11.1 nM | 4.98 nM
37 | UGGUCAUGAUCAGGAUAUUAACAUGGGCUACAUUAAGAAGGGAUAGUGAGAUACGAACUACAUGAGGAUCACCCAUGUGUUGUU |  |  | 68.7 nM | 55.4 nM
38 | GGGUUGCUACAAGGAUAUGAUGAAAGUGAGACAUCAGAAGGUGUAGUAUCACAUGAGGAUCACCCAUGUAGAACAACCCAAACC |  |  | 369 nM | 23 nM

Row | Sequence | apparent Kd [1] | apparent Kd [2] | apparent Kd [3] | apparent Kd [4]
39 | AAAGUGUCAGGAUAUUGUUAGUUUAGUUGUUUGUAUUAGUUCGAGAAGGGACAUGAGGAUCACCCAUGUUGAAA | 34 nM | 32.9 nM |  | 
40 | GUCUUUAAGGUAGGAUAUAGUAUGAUGGUUUAAUUAGAAGGAUCUCACAUGAGGAUCACCCAUGUAAUAGGAUUACCCAUGUAU | 60.9 nM | 43.4 nM |  | 
41 | CCUCCACAUGAGGAUCACCCAUGUCAGGAUAUCGUGUGUGCGUUUUCGGUCUUUCGCGCGAGAAGGGACGUCUG | 30.6 nM | 34.9 nM |  | 
42 | GUACAUGAGCAGAAGGGCAAUUAAUUAAAAUUUUAUGUUUAUCAGAUAUGCAGGAUAUGUUAAACAUGAGGAUCACCCAUGUAC |  |  | 191 nM | 48.5 nM
43 | AAACAUGUCCGAGGAUAUCUGGAAACAUUUCCAAGAGAAGGCGGACAUGAGGAUCACCCAUGUCUCUCCUCAUCAAAUCCGAGU | 9.24 nM | 89.3 nM |  | 
44 | ACUAGAUGAGGAUAUGCACAUUUUAGUGUUCCUCUAGAUUAACAUGAGGAUCACCCAUGUAGAAGGCGUCAUUU | 77 nM | 91.5 nM |  | 
45 | AUACACUUUCGAGGAUAUCGGUGAUAAAUUUUACGAGAAGGCGAUAAAAGAUAUAAUCUUAUAUACAUGAGGAUCACCCAUGUU |  |  | 27.3 nM | 25.1 nM
46 | CUUUCGUGAGGAUAUGUGGCUUCGAUCGUGAAAUCGAGGCUACAGAAGGCACAUGAGGAUCACCCAUGUUCCUC | 34.3 nM | 410 nM |  | 
47 | AUGCUUCACACAGGAUAUUACAACAUGAGGAUCACCCAUGUACAUGACAUGAGGAUCACCCAUGUUAAGAAGGGUGUGAAGCAU | 261 nM | 505 nM |  | 
48 | GGGUACAUGGGAGGAUAUCCUCAAGAGACAUGAGGAUCACCCAUGUAUUAUAAGCCUAAUGGCAUGGAGAAGGCCCAUGUACCG |  |  | 397 nM | 69.7 nM
49 | UGAUACAUGAGGGUCUCCCAUGACAUGAGGAUCACCCAUGUGCAGGAUAUACGUGUGAUAAUAUAGUAGAAGGGCAGUCUAUGU | 345 nM | 577 nM |  | 
50 | UGCUGUGUCAGAGGAUAUACACCUAUAAUCCAUUGCAAAUAGCGAUGGACAUGAGGAUCACCCAUGUAGAAGGCUGUCACAGCA | 214 nM | 647 nM |  | 
51 | GGUCGUCACAUUUACAUGAGGAUCACCCAUGUCGAAAGACAUGAGGAUAUGCAUCCUAAUUGGAUGCAGAAGGCAUGGACGACC |  |  | 445 nM | 249 nM
52 | AUACGUGAGAAGGAUAUCACUCGCCAAAGGCGUUGAGAAGGUUUCACAUGAGGAUCACCCAUGUGCUCUUCUAG | 27.7 nM | 61.5 nM |  | 
53 | CGCACUAUACAUGAGGAUCACCCAUGUUAAUAUGAGAUAGUCAGAAGGCAUUGUAUGAGAAAUUAUGAGGAUAUGAAUAGUGCG |  |  | 106 nM | 32.8 nM
54 | CGUCCACAUGAGGAUCACCCAUGUGAGGAUAUCGAUGUCCCAGGGCGGGUGCGGGACUCGAGAAGGCACUAGGU | 32.7 nM | 93.6 nM |  | 
55 | GGAUAGGACAGAGGAUAUACGUGCUAGAGAUACUAGCAAAAUUGCCUCACAUGAGGAUCACCCAUGUAGAAGGCUGUCCUAUCG | 7.72 nM | 134 nM |  | 
56 | CAGUGCUGUUGAGAGGAUAUGCGGCGACGGACAUGAGGAUCACCCAUGUUAGCGACAGCGUUGCGGCAGAAGGCUCUGCCCACUG |  |  | 11.2 nM | 10.4 nM
